In series [1] the test system is Candida albicans. The series can be described thus: Growth inhibition of Candida albicans ATCC 10231 at 125 ug/ml incubated for 48 hrs under dark condition by broth microdilution method relative to control. The series is classed as functional. Conditions: ATCC 10231, 48 h, read-out: GI. A digest of the protocol:
(§1)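 CLSI M27-A3 broth microdilution in RPMI-1640, DMSO ≤1%. Inoculum 1-5 × 10^3 CFU/mL. Incubated 48 h at 30 °C, dark. % inhibition = 100 − (OD405 test − sterility control)/(OD405 growth control − sterility control), with growth and sterility control wells. Triplicate.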
In general terms: Dilution methods test growth across graded concentrations, often in twofold steps.

For series [2], the system named is Cryptococcus neoformans. The series can be described thus: Growth inhibition of Cryptococcus neoformans ATCC 32264 at 15.62 ug/ml incubated for 48 hrs under dark condition by broth microdilution method relative to control. In kind it is functional. Conditions: ATCC 32264, 48 h, read-out: GI. A digest of the protocol: as §1
In series [3] the test system is SK-MEL-5. Put plainly: Growth inhibition of human SK-MEL-5 cells at 10 uM incubated for 48 hrs by sulforhodamine B assay. In kind it is functional, cell-based. A digest of the protocol:
(§2)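 NCI-60 single-dose screen at 10 µM for 48 h. Cells were grown in RPMI-1640 with 5% FBS and 2 mM L-glutamine and preincubated 24 h before compound. Time-zero plates were TCA-fixed at compound addition. After exposure, cells were TCA-fixed, stained with SRB and read at 515 nm. Percentage growth was calculated against time-zero and untreated-control absorbances.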

Series [4] concerns U-251. Put plainly: Growth inhibition of human U251 cells at 10 uM incubated for 48 hrs by sulforhodamine B assay. The series is classed as functional, cell-based. A digest of the protocol: as §2
A general note: Sulforhodamine B stains cellular protein and so reports cell mass.

The subject of series [5] is Staphylococcus aureus. The series can be described thus: Antibacterial activity against methicillin-resistant Staphylococcus aureus ATCC 43300 after 24 hrs by resazurin dye based microdilution assay. Conditions: ATCC 43300, 24 h. In kind it is functional. A digest of the protocol:
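Broth microdilution in Mueller Hinton broth, inoculum 5 × 10^5 – 8 × 10^5. Compound stocks diluted in MHB with 5% DMSO and 0.1% Tween 80. Incubation 24 h at 35-37 °C. MIC is the lowest concentration with visible growth inhibition and/or by resazurin (1 mg/mL) read-out. Gentamicin as control. Run in duplicate, replicated at least three times.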

The subject of series [6] is SK-MEL-28. The series can be described thus: Growth inhibition of human SK-MEL-28 cells at 10 uM incubated for 48 hrs by sulforhodamine B assay. The series is classed as functional, cell-based. A digest of the protocol:
as §2

Series [7] relates to IGROV-1. Put plainly: Growth inhibition of human IGROV1 cells at 10 uM incubated for 48 hrs by sulforhodamine B assay. The series is classed as functional, cell-based. A digest of the protocol: (§3)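 NCI 60-line panel, single 10 μM dose. Cells were grown in RPMI-1640 with 5% FBS and 2 mM L-glutamine and pre-incubated 24 h before compound addition (DMSO stock). Exposure was 48 h at 37 °C, 5% CO2. Cells were fixed with cold TCA (10% final), stained with 0.4% SRB, bound dye dissolved in 10 mM Tris base, A515 read. Growth was taken relative to time-zero and untreated control plates.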

Series [8] has as its system HT-29. The series can be described thus: Growth inhibition of human HT-29 cells at 10 uM incubated for 48 hrs by sulforhodamine B assay. The series is classed as functional, cell-based. A digest of the protocol:
as §3

The test system of series [9] is Cryptococcus neoformans. Put plainly: Growth inhibition of Cryptococcus neoformans ATCC 32264 at 7.8 ug/ml incubated for 48 hrs under dark condition by broth microdilution method relative to control. In kind it is functional. As to conditions: ATCC 32264, 48 h, read-out: GI. A digest of the protocol: as §1
Series [10] concerns Plasmodium falciparum. The series can be described thus: Antiplasmodial activity against chloroquine-sensitive Plasmodium falciparum 3D7 assessed as reduction in parasitic LDH activity after 48 hrs by Malstat reagent based […] method. The series is classed as functional. Conditions: 3D7, 48 h. A digest of the protocol:
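Unsynchronized P. falciparum 3D7 at 0.5% parasitemia and 1% hematocrit in RPMI with 3% Albumax II. Exposed to 100, 25, 6.25 and 1.56 µg/mL for 48 h at 37 °C under 90% N2/5% CO2/5% O2. After three freeze-thaw cycles, LDH measured with Malstat and NBT/PES, 1 h in the dark, read at 650 nm. IC50 by Probit; triplicate, ≥2 experiments.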

Series [11] concerns Candida albicans. Put plainly: Growth inhibition of Candida albicans ATCC 10231 at 3.4 ug/ml incubated for 48 hrs under dark condition by broth microdilution method relative to control. The series is classed as functional. As to conditions: ATCC 10231, 48 h, read-out: GI.
Series [12] concerns NCI-H460. The series can be described thus: Growth inhibition of human NCI-H460 cells at 10 uM incubated for 48 hrs by sulforhodamine B assay. In kind it is functional, cell-based. A digest of the protocol: as §3
Series [13] deals with COLO 205. Put plainly: Growth inhibition of human COLO205 cells at 10 uM incubated for 48 hrs by sulforhodamine B assay. In kind it is functional, cell-based. A digest of the protocol: (§4)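 NCI 60-cell-line screen at a single 10 µM dose. Cells in RPMI-1640 with 5% FBS and 2 mM L-glutamine, pre-incubated 24 h, then treated for 48 h at 37 °C. TCA fixation, sulforhodamine B staining, absorbance at 515 nm. Percentage growth calculated against time-zero and untreated controls.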

For series [14], the system named is OVCAR-8. Put plainly: Growth inhibition of human OVCAR8 cells at 10 uM incubated for 48 hrs by sulforhodamine B assay. The series is classed as functional, cell-based. A digest of the protocol: as §3
In series [15] the test system is EKVX. The series can be described thus: Growth inhibition of human EKVX cells at 10 uM incubated for 48 hrs by sulforhodamine B assay. In kind it is functional, cell-based. A digest of the protocol:
as §4

For series [16], the system named is Candida albicans. The series can be described thus: Growth inhibition of Candida albicans ATCC 10231 at 62.5 ug/ml incubated for 48 hrs under dark condition by broth microdilution method relative to control. In kind it is functional. As to conditions: ATCC 10231, 48 h, read-out: GI. A digest of the protocol:
as §1

Series [17] relates to Trypanosoma cruzi. Put plainly: Antitrypanosomal activity against Trypanosoma cruzi Tulahuen intracellular amastigote harboring LacZ infected in human U937 cells after 72 hrs by CPRG/Nonidet reagent based spectrophotometric method. Conditions: U-937, 72 h. In kind it is functional, cell-based. A digest of the protocol: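 U-937 cells at 2.5 × 10^5 cells/mL in RPMI-1640 with 10% serum and 0.1 µg/mL PMA were infected with β-galactosidase-transfected Tulahuen epimastigotes at 5 parasites per cell. Infected cells were exposed to 50, 12.5, 3.125 and 0.78 µg/mL for 72 h. CPRG (100 uM) and 0.1% Nonidet P-40 were added for 3 h, read at 570 nm. EC50 by Probit. Triplicate, at least two experiments; benznidazole as reference.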

Series [18] has as its system UO-31. Put plainly: Growth inhibition of human UO31 cells at 10 uM incubated for 48 hrs by sulforhodamine B assay. The series is classed as functional, cell-based. A digest of the protocol: as §2
For series [19], the system named is HL-60(TB). The series can be described thus: Growth inhibition of human HL-60(TB) cells at 10 uM incubated for 48 hrs by sulforhodamine B assay. The series is classed as functional, cell-based. A digest of the protocol: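 NCI 60-line single-dose screen at 10 μM, 48 h. Cells in RPMI-1640 with 5% FBS and 2 mM L-glutamine at 37 °C, 5% CO2. Growth measured by TCA fixation and SRB staining (515 nm), relative to time-zero and untreated control wells.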

The test system of series [20] is KM12. The series can be described thus: Growth inhibition of human KM12 cells at 10 uM incubated for 48 hrs by sulforhodamine B assay. The series is classed as functional, cell-based. A digest of the protocol: as §3
Series [21] relates to HCT-15. Put plainly: Growth inhibition of human HCT15 cells at 10 uM incubated for 48 hrs by sulforhodamine B assay. The series is classed as functional, cell-based. A digest of the protocol:
as §4

For series [22], the system named is TK-10. The series can be described thus: Growth inhibition of human TK10 cells at 10 uM incubated for 48 hrs by sulforhodamine B assay. The series is classed as functional, cell-based. A digest of the protocol: as §2
Series [23] deals with U-937. The series can be described thus: Cytotoxicity against human U937 cells after 72 hrs by MTT assay. In kind it is cell-based. As to conditions: u-937, 72 h. A digest of the protocol: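 Exponentially growing U-937 at 1 × 10^5 cells/mL in RPMI-1640 with 10% FBS were exposed to 200, 50, 12.5 and 3.125 µg/mL for 72 h at 37 °C, 5% CO2. MTT for 3 h, stopped with isopropanol/SDS, formazan read at 570 nm, blank-corrected. LC50 by Probit from % viability against untreated cells. Triplicate, at least two independent experiments.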
(In general: Tetrazolium dyes change colour on reduction, which living cells bring about.)

Converted amounts (≈) assume the structure as drawn. The source made the active and inactive calls. The calls are words filed in the database; no cut-off is given here.

Turning to `Clc1ccc(C2=NN(c3ccccc3)C(c3cccc(Nc4ccnc5cc(Cl)ccc45)c3)C2)cc1` (stereo unspecified), the inhibition of growth at 125 µg/mL in series [1] came to 8.35%. For the same compound, the inhibition of growth at 15.62 µg/mL in [2] stood at 0%. In addition, the “growth inhibition (GI)” value in [3], in series [4], in series [6], in [7], in series [8] and in series [12] was “inactive” each time. For the same compound, the “growth inhibition (GI)” value in [13], in series [14], in [15], in [18], in [19] and in series [20] was “inactive” throughout. Besides, the “growth inhibition (GI)” value in [21] and in series [22] was “inactive” throughout. Also, the MIC (in general, the lowest concentration that inhibits growth of the organism) in [5] is above 1000 µg/mL. For the same compound, in series [9], the inhibition of growth at 7.8 µg/mL turned out to be 0%. The EC50 (in general, the concentration at which the effect is half-maximal) in series [10] was 11.7 µg/mL (≈ 23 µM); in [17], 16.2 µg/mL (≈ 31.8 µM). Further, in series [11], the inhibition of growth at 3.4 µg/mL was 0%. Moreover, the inhibition of growth at 62.5 µg/mL in series [16] was found to be 7.77%. Further, the LC50 (in general, the concentration lethal to half of the exposed cells or organisms) in series [23] is above 200 µg/mL.

For `COc1cc(C2=NN(c3ccc(Cl)cc3)C(c3cccc(Nc4ccnc5cc(Cl)ccc45)c3)C2)cc(OC)c1OC` (stereo unspecified), the inhibition of growth at 125 µg/mL in [1] was found to be 16.7%. Moreover, the inhibition of growth at 15.62 µg/mL in series [2] turned out to be 12.2%. Moreover, the “growth inhibition (GI)” value in [3], in series [4], in series [6], in [7], in [8] and in series [12] was “inactive” in each case. Further, the “growth inhibition (GI)” value in [13], in series [14], in [15], in series [18], in [19] and in series [20] was “inactive” each time. Besides, the “growth inhibition (GI)” value in [21] and in series [22] was “inactive” in each case. This compound also showed an MIC in series [5] above 1000 µg/mL. The inhibition of growth at 7.8 µg/mL in series [9] is 10.4%. Also, the EC50 in series [10] amounted to 44.6 µg/mL (≈ 74.3 µM); in series [17] it was 22.6 µg/mL (≈ 37.7 µM). Also, the inhibition of growth at 3.4 µg/mL in series [11] came to 2.27%. For the same compound, the inhibition of growth at 62.5 µg/mL in series [16] worked out at 12.2%. The compound further displayed an LC50 in [23] above 200 µg/mL.

For the origin of these results see ChEMBL document CHEMBL4038284, “Synthesis of novel quinoline-based 4,5-dihydro-1H-pyrazoles as potential anticancer, antifungal, antibacterial and antiprotozoal agents” (Eur J Med Chem, 2017).
